In brackets after ≈: the same amount, converted by molar mass.
How the values were obtained:
[1] = Selective index, ratio of IC50 for mouse L929 cells to MIC for Staphylococcus aureus ATCC 29213
How it was run: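 Selectivity index calculated as L929 IC50 (μM) divided by S. aureus MIC (μM).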

L929 = test: Cytotoxicity against mouse L929 cells by MTS assay; type: cell-based
How it was run: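 MTS assay on L929 mouse fibroblasts; IC50 reported as the average of three independent measurements.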

Staphylococcus aureus = test: Antibacterial activity against Staphylococcus aureus ATCC 29213 by broth microdilution assay; type: functional
How it was run: (§1)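 Broth microdilution per CLSI guidelines; compounds dissolved in DMSO; single agents tested; growth inhibition read by eye; run in duplicate (table footnote states at least triplicates).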

Escherichia coli = test: Antibacterial activity against Escherichia coli ATCC 25922 by broth microdilution assay; type: functional; how it was run: as §1

Row | Structure (SMILES) | Selectivity Index [1] | IC50 (L929) [µM] | MIC (Staphylococcus aureus) [µM] | MIC (Escherichia coli) [µg/mL]
1 | CCCCCCCCCOc1ccc(F)c(C(N)=O)c1F | 29 | 90 | 3.1 (≈ 0.928 µg/mL) | > 64
2 | NC(=O)c1c(F)ccc(N(Cc2ccc(Cl)cc2)Cc2ccc(Cl)cc2)c1F | >8 | > 100 | 13 (≈ 5.48 µg/mL) | > 64
3 | CCCCCC/C=C\CNc1ccc(F)c(C(N)=O)c1F | 4 | 99 | 25 (≈ 7.41 µg/mL) | > 64
4 | CCCCCCCCCNc1ccc(F)c(-c2nnn[nH]2)c1F | >2 | > 100 | 50 (≈ 16.2 µg/mL) | > 64
5 | CCCCCCCCNc1ccc(F)c(C(N)=O)c1F | >2 | > 100 | 50 (≈ 14.2 µg/mL) | > 64
6 | CCCCCCCCCNc1ccc(F)c(/C(N)=N/O)c1F | >2 | > 100 | 50 (≈ 15.7 µg/mL) | > 64
7 | CCCCCCCC(C)Nc1ccc(F)c(C(N)=O)c1F (stereo unspecified) | >8 | > 100 | 13 (≈ 3.88 µg/mL) | > 64
8 | CCCCCCCCCN(C)c1ccc(F)c(C(N)=O)c1F | 19 | 60 | 3.1 (≈ 0.968 µg/mL) | > 64
9 | CCCCCCCCCN(C)c1ccc(F)c(/C(N)=N/O)c1F | >8 | > 100 | 13 (≈ 4.26 µg/mL) | > 64
